As a reminder, the IC50 is the concentration needed to halve the response being measured. A word on the bioavailability: it is dose-corrected exposure relative to a reference, in per cent. A low value points to little systemic uptake. As a reminder, the Cmax is the maximum level reached in the sampled fluid or tissue. One may read the logD as lipophilicity at a set pH, counting ionised and neutral species. As a reminder, the AUC(0-t) is the area under the concentration-time curve up to a stated or last time point. A high value points to more exposure.

Molecules are shown by their SMILES. Converted amounts (≈) assume the structure as drawn.

Data set [1] deals with Vascular endothelial growth factor receptor 2 (Homo sapiens, UniProt P35968). Nature of the data set: Inhibition of KDR (unknown origin).
Data set [2] is filed under the species Homo sapiens. Nature of the data set: Selectivity ratio of IC50 for human recombinant PI3Kalpha to IC50 for ATM (unknown origin). The procedure, abridged: (§1)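 Enzymatic selectivity calculated as the off-target enzyme IC50 over the ATM enzyme IC50. IC50s in µM, taken as means of at least 3 (ATM) or 2 (other enzymes) independent measurements.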
The target of data set [3] is T1, Serine-protein kinase ATM (Homo sapiens, UniProt Q13315). Nature of the data set: Inhibition of ATM (unknown origin) using p53 as substrate incubated for 30 mins followed by substrate addition measured after 2 hrs in presence of ATP by HTRF method. (In general: In TR-FRET formats the signal depends on donor and acceptor labels being close together.)
Data set [4] is filed under the species Homo sapiens. As to the kind of experiment: Selectivity ratio of IC50 for DNAPK (unknown origin) to IC50 for ATM (unknown origin). The procedure, abridged:
as §1

Data set [5] has as its target Voltage-gated inwardly rectifying potassium channel KCNH2 (Homo sapiens, UniProt Q12809).
In data set [6] the target is DNA-dependent protein kinase catalytic subunit (Homo sapiens, UniProt P78527). As to the kind of experiment: Inhibition of DNAPK (unknown origin) using p53-based peptide substrate preincubated for 5 min prior to ATP addition.
Data set [7] is filed under the species Homo sapiens. Nature of the data set: Selectivity ratio of IC50 for human recombinant PI3Kbeta to IC50 for ATM (unknown origin). The procedure, abridged: as §1
Data set [8] deals with Phosphatidylinositol 4,5-bisphosphate 3-kinase catalytic subunit gamma isoform (Homo sapiens, UniProt P48736). As to the kind of experiment: Inhibition of human recombinant PI3Kgamma using PIP2/ATP as substrate incubated for 20 mins followed by substrate addition by Kinase Glo reagent based luminescence assay. Background: In Kinase-Glo more light means more ATP remaining.

A short description of data set [9]: in vitro. To be noted: human, hepatocytes.
Data set [10] is filed under the species Homo sapiens. Nature of the data set: Selectivity ratio of IC50 for ATR in human HT-29 cells to IC50 for ATM in human HT-29 cells. Format: cell-based.
The species entered for data set [11] is Homo sapiens. Nature of the data set: Selectivity ratio of IC50 for C-terminal FLAG-tagged recombinant mTOR (1362 to 2549 residues) (unknown origin) to IC50 for ATM (unknown origin). Put shortly:
as §1

The target in data set [12] is Phosphatidylinositol 4,5-bisphosphate 3-kinase catalytic subunit beta isoform (Homo sapiens, UniProt P42338). Nature of the data set: Inhibition of human recombinant PI3Kbeta using PIP2/ATP as substrate incubated for 20 mins followed by substrate addition by Kinase Glo reagent based luminescence assay.
Data set [13] in a line: in vitro. To be noted: rat, hepatocytes.
Data set [14] has as its target Glycogen synthase kinase-3 beta (Homo sapiens, UniProt P49841). As to the kind of experiment: Inhibition of GSK3beta (unknown origin).
Data set [15] has as its target Serine/threonine-protein kinase ATR (Homo sapiens, UniProt Q13535). Nature of the data set: Inhibition of ATR in human HT-29 cells assessed as reduction in Chk1 phosphorylation at Ser-345 residue after 60 mins in presence of 4-nitroquinoline-1-oxide by Hoechst 33258 staining based plate reader analysis. Format: cell-based.
Data set [16] has as its target Phosphatidylinositol 4,5-bisphosphate 3-kinase catalytic subunit alpha isoform (Homo sapiens, UniProt P42336). As to the kind of experiment: Inhibition of human recombinant PI3Kalpha using PIP2/ATP as substrate incubated for 20 mins followed by substrate addition by Kinase Glo reagent based luminescence assay.
The nature of data set [17]: Thermodynamic solubility of the compound in 0.1M aqueous phosphate buffer at pH 7.4 after 24 hrs by LC-UV analysis. Format: physicochemical. The conditions noted are these: read-out: Therm_solubility. The procedure, abridged:
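Solid samples equilibrated in 0.1 M aqueous phosphate buffer, pH 7.4, for 24 h at 25 °C.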

The target of data set [18] is Serine/threonine-protein kinase mTOR (Homo sapiens, UniProt P42345). As to the kind of experiment: Inhibition of C-terminal FLAG-tagged recombinant mTOR (1362 to 2549 residues) (unknown origin) using Biotin-Ahx-Lys-Lys-Ala-Asn-Gln-Val-Phe-Leu-Gly-Phe-Thr-Tyr-Val-Ala-Pro-Ser-Val-Leu-Glu-Ser-Val-Lys-Glu-NH2 as substrate after 90 mins by AlphaScreen assay.
Data set [19] deals with T1, Serine-protein kinase ATM. Nature of the data set: Inhibition of ATM phosphorylation at Ser-1981 residue in human HT-29 cells incubated for 1 hr followed by X-ray irradiation by Hoechst staining based fluorescence plate reader analysis. The class given is cell-based.
A short description of data set [20]: Oral bioavailability in dog at 4.2 mg/kg. The class given is ADME, organism-based, Canis lupus familiaris. The conditions noted are these: in vivo.
The nature of data set [21]: Intrinsic clearance in rat hepatocytes assessed per million cells. Format: ADME, cell-based, Hepatocyte. To be noted: read-out: CLH. Put shortly: (§2)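 Intrinsic clearance measured in hepatocytes of each species, reported as µL/min/10⁶ cells.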
The nature of data set [22]: Cmax in nude mouse at 50 mg/kg, po. Format: ADME, organism-based. The arrangement: dose 50 mg/kg, route oral. The conditions noted are these: in vivo. The procedure, abridged: (§3)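 Nude mice, single oral dose of 50 mg/kg. Vehicle was either a propylene glycol aqueous solution or 10% DMSO:90% captisol solution.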
A short description of data set [23]: Oral bioavailability in Han Wistar rat at 5 mg/kg. To be noted: in vivo. The class given is ADME, organism-based.
The nature of data set [24]: Volume of distribution at steady state in Han Wistar rat at 2 mg/kg, iv or 5 mg/kg, po. Format: ADME, organism-based. To be noted: in vivo, read-out: Vdss.
Data set [25] can be described thus: Intrinsic clearance in dog hepatocytes assessed per million cells. Format: ADME, cell-based, Canis lupus familiaris, Hepatocyte. The conditions noted are these: read-out: CLH. Put shortly: as §2
The nature of data set [26]: Intrinsic clearance in human hepatocytes assessed per million cells. To be noted: read-out: CLH. Format: ADME, cell-based, Hepatocyte. The procedure, abridged: as §2
Data set [27] can be described thus: Clearance in Han Wistar rat at 2 mg/kg, iv or 5 mg/kg, po. The class given is ADME, organism-based. The conditions noted are these: in vivo.
A short description of data set [28]: Intrinsic clearance in mouse hepatocytes assessed per million cells. Format: ADME, cell-based, Hepatocyte. To be noted: read-out: CLH. The procedure, abridged: as §2
The next data set can be described thus: physchem. To be noted: octanol/buffer, pH 7.4.
Data set [29] in a line: AUC (0 to 24 hrs) in nude mouse at 50 mg/kg, po. The class given is ADME, organism-based. More on the design: dose 50 mg/kg, time < 24 hr, route oral. To be noted: in vivo. The procedure, abridged:
as §3

A short description of data set [30]: Volume of distribution at steady state in dog at 1.7 mg/kg, iv or 4.2 mg/kg, po. Format: ADME, organism-based, Canis lupus familiaris. To be noted: in vivo, read-out: Vdss.
A further data set concerns Mus musculus. Nature of the data set: Time duration during which free plasma concentration stays above in-vitro ATM IC50 level in nude mouse at 50 mg/kg, po. The class given is ADME, organism-based. To be noted: in vivo. Put shortly: as §3
A short description of data set [31]: Clearance in dog at 1.7 mg/kg, iv or 4.2 mg/kg, po. Format: ADME, organism-based, Canis lupus familiaris. The conditions noted are these: in vivo.
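For logD in this document: determined by the shake flask method.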

T1 sequence (Q13315 whole entry): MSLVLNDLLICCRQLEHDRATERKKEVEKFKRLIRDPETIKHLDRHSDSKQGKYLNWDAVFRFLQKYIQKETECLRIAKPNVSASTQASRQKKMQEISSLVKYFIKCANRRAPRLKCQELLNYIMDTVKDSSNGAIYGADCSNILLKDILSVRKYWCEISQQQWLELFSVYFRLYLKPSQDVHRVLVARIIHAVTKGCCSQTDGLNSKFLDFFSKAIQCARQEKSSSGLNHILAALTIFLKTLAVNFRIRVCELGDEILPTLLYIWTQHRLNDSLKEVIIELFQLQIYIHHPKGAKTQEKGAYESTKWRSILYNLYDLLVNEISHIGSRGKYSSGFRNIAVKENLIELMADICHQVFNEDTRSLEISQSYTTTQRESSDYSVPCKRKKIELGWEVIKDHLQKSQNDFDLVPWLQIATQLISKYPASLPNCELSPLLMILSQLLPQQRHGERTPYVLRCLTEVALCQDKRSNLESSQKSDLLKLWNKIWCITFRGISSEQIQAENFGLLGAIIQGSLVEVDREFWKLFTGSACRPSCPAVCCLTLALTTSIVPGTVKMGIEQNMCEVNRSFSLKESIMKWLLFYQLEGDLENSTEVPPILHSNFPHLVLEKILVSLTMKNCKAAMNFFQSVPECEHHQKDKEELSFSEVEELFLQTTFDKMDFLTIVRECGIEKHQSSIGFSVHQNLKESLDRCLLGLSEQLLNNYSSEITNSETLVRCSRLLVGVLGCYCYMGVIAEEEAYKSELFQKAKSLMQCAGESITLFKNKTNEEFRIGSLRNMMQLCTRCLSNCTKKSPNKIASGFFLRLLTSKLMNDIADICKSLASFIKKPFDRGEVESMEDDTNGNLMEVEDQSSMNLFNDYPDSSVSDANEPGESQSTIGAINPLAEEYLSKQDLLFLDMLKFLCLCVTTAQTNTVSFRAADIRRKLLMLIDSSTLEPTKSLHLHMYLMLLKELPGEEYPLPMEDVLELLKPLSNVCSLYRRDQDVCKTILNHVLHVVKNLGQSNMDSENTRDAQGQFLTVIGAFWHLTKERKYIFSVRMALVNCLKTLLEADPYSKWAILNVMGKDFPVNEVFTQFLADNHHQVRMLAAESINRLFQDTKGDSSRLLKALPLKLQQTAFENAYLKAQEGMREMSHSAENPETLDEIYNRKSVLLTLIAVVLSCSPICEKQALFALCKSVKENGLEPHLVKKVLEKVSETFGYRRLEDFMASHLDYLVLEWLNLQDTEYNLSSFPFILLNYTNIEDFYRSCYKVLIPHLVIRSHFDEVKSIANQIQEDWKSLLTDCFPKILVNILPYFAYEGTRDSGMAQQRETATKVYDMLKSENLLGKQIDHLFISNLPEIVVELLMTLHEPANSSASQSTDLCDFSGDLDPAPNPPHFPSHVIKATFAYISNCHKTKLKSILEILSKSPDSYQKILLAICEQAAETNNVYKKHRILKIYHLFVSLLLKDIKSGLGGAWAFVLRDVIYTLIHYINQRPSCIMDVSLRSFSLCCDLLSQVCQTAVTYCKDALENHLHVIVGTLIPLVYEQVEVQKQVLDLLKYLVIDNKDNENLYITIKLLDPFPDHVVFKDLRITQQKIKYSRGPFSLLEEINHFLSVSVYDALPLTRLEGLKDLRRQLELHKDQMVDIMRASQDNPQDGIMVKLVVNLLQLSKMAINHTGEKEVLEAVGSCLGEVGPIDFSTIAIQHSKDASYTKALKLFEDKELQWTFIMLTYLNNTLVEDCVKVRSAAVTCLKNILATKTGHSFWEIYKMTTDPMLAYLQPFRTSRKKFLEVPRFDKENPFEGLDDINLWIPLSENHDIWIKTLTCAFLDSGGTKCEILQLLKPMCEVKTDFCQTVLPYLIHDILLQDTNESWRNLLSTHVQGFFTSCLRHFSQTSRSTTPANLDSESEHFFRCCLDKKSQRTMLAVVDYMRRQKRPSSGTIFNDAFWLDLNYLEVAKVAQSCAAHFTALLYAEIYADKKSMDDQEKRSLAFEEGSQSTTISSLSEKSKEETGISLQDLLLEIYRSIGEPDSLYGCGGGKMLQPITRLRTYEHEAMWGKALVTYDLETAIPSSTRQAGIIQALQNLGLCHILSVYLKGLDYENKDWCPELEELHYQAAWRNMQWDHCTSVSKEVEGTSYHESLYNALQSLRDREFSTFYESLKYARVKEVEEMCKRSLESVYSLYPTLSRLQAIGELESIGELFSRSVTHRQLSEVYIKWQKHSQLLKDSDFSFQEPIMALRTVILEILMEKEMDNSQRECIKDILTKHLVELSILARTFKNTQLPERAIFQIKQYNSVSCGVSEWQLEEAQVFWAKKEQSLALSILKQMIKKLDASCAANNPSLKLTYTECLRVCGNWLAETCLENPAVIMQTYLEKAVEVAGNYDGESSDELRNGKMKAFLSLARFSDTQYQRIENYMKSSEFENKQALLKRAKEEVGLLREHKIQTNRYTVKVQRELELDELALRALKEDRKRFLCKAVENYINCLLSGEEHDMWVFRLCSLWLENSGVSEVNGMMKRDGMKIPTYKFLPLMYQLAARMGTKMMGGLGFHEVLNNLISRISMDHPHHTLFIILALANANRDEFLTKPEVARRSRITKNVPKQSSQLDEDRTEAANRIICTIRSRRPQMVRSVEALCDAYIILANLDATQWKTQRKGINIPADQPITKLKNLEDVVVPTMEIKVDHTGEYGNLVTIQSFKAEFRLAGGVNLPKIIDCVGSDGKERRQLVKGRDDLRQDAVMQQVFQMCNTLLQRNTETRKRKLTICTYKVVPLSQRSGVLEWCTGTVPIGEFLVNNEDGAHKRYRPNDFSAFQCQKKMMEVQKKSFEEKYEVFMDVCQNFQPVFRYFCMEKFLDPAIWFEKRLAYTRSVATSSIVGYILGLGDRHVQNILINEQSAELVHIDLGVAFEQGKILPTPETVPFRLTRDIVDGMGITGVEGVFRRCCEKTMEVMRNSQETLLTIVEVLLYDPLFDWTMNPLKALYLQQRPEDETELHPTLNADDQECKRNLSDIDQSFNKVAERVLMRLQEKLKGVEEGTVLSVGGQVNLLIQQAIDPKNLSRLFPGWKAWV
Vascular endothelial growth factor receptor 2, sequence (P35968 whole entry): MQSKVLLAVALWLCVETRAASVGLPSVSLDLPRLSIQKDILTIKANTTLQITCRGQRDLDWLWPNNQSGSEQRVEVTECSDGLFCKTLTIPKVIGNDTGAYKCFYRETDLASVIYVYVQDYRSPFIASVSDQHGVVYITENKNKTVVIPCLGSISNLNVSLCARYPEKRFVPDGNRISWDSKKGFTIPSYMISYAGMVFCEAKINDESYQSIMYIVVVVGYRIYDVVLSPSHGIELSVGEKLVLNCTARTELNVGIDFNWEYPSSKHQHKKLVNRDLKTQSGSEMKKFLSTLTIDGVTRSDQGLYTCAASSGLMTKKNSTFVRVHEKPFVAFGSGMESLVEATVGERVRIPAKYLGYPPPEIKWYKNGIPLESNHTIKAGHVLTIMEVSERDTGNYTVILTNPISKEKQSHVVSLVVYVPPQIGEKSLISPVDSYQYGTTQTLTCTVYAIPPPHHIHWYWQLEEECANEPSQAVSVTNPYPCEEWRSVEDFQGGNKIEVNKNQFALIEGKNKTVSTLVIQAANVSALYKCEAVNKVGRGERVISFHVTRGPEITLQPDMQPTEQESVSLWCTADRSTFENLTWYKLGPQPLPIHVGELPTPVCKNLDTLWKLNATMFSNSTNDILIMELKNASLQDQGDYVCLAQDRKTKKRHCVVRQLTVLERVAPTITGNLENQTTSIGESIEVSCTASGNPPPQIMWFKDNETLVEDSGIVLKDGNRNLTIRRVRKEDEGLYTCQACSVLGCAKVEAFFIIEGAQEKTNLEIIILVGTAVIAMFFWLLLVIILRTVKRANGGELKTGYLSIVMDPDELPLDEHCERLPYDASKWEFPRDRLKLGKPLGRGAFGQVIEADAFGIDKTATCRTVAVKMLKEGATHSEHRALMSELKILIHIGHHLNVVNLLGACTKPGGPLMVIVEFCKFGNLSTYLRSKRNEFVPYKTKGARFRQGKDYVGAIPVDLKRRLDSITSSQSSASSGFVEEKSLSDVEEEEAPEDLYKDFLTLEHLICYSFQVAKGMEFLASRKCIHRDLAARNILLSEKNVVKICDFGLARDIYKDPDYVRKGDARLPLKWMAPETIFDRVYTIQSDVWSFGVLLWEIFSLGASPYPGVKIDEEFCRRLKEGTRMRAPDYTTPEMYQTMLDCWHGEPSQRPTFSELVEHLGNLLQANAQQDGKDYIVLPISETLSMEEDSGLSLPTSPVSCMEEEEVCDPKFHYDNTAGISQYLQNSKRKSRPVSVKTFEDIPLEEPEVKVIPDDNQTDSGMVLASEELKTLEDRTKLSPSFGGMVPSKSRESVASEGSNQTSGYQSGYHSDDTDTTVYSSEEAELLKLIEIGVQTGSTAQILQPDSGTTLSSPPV
Glycogen synthase kinase-3 beta, sequence (P49841 whole entry): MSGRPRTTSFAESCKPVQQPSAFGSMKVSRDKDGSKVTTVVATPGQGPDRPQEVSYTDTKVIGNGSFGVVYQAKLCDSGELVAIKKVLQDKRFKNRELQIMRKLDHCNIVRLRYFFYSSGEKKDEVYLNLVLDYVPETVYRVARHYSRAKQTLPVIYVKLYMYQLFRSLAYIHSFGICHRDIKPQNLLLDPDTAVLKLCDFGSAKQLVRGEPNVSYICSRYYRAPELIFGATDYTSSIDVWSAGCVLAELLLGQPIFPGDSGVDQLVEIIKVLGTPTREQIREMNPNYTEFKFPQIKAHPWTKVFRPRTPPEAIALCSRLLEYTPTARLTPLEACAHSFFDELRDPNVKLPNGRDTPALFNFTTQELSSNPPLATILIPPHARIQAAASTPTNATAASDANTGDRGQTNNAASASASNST

`CCC(CC)CNc1c(C(N)=O)cnc2ccc(C#N)cc12`: the IC50 in data set [1] was 8100 nM; in [3], 8 nM; in data set [5], 2300 nM; in [6] it was 98 nM; in [8], > 1000 nM; in [12], 5740 nM. For the same compound, the IC50 in data set [14] is 550 nM; in data set [15] it was 4400 nM; in data set [16], 247 nM; in [18] it was 3450 nM; in data set [19], 820 nM. Moreover, the Ratio IC50 is > 10 in the data set filed under Homo sapiens [2]; > 10 in the data set listed under Homo sapiens [4]; > 400 in the data set listed under Homo sapiens [7]; < 10 in the data set filed under Homo sapiens [10]; > 400 in the data set filed under Homo sapiens [11]. Moreover, the hepatocyte CLint at 1.5 h in the data set “in vitro [9]” was determined as 12 µL/min/1e6 cells; in “in vitro [13]” it was 74 µL/min/1e6 cells. Moreover, the solubility thermodynamic at 24 h in data set [17] is 19 µM (≈ 5.63 µg/mL).
Take `COCc1ccc(-c2ccc3ncc(C(N)=O)c(N[C@@H](C)C4CCOCC4)c3c2)cn1`: the bioavailability in data set [20] is 31%; in data set [23], 46%. Besides, the hepatocyte CLint in [21] is < 5.3 µL/min/1e6 cells; in [25], 11 µL/min/1e6 cells; in data set [26], < 2.6 µL/min/1e6 cells; in data set [28], 18 µL/min/1e6 cells. The compound also showed a Cmax in data set [22] of 6 µM. For the same compound, the Vd is 1.1 L/kg in data set [24] and 2.6 L/kg in data set [30]. Further, the clearance is 18 mL/min/kg in data set [27] and 50 mL/min/kg in data set [31]. The hepatocyte CLint at 1.5 h was < 2.6 µL/min/1e6 cells in “in vitro [9]” and < 5.3 µL/min/1e6 cells in the data set “in vitro [13]”. The logD in “physchem” was determined as 2.5. This compound yielded an area under the curve AUC(0-t) at 24 h in data set [29] of 40 µM·h. In addition, the Time in the data set with Mus musculus is 10 h. Moreover, the solubility thermodynamic at 24 h in [17] was found to be 590 µM (≈ 248 µg/mL).

For the origin of these results see ChEMBL document CHEMBL4477207, “Discovery of Novel 3-Quinoline Carboxamides as Potent, Selective, and Orally Bioavailable Inhibitors of Ataxia Telangiectasia Mutated (ATM) Kinase” (J Med Chem, 2016).
